Assay results collected from several papers.
Compare with care: the assays were run in different laboratories.
Cell line: HCT-116
Observed: cell growth or viability

SMILES | assay | conditions | IC50
COCCCOc1ccnc(COc2ccc(NC(=O)Nc3ccc(F)cc3)cc2)c1C | MTT | 72 h | 6.44 µM
CCOC(=O)/C=C1\S/C(=N\C(=O)c2ccc3ccccc3c2)N(C2CCCCC2)C1=O | – | 48 h | 11.4 µM
CSc1nc(N)n(-c2ccc(C(=O)O)cc2)n1 | MTT | – | 61 µM
O=C(NC(=S)Nc1ccccc1)c1ccc2ccccc2c1 | – | 48 h | 5.77 µM
CC1=C(O)C(=O)C=C2C1=CC=C1[C@@]2(C)CC[C@@]2(C)[C@@H]3C[C@](C)(C(=O)OCCCCCO)CC[C@]3(C)CC[C@]12C | MTT | 48 h | 0.48 µM
COc1ccc(-c2nc(C(=O)Nc3nnc(-c4cc5ccccc5n4C)s3)cc3c2[nH]c2ccccc23)cc1 | MTT | 72 h | 8.07 µM
CC1=C(O)C(=O)C=C2C1=CC=C1[C@@]2(C)CC[C@@]2(C)[C@@H]3C[C@](C)(C(=O)OCCCBr)CC[C@]3(C)CC[C@]12C | MTT | 48 h | 0.52 µM
NC(=O)NOCCCCCCCCCCCCCCCCCCCC[P+](c1ccccc1)(c1ccccc1)c1ccccc1 | imaging | – | 0.23 µM
O=C(NC(=S)NCc1ccccc1)c1ccc2ccccc2c1 | – | 48 h | 4.55 µM
COc1ccc(Nc2nc(-n3nc(C)cc3C)nc(-n3nc(C)cc3C)n2)cc1 | MTT | 72 h | 3.66 µM
O=c1cc(-c2ccc(O)c(O)c2)oc2cc(O)cc(O)c12 | WST-1 | 48 h | 11.1 µM
COCCCOc1ccnc(COc2ccc(NC(=O)Nc3cccc(C(F)(F)F)c3)cc2)c1C | MTT | 72 h | 8.81 µM
CC(=O)SCc1cc(=O)oc2cc(O)ccc12 | MTT | 36 h | > 20 µM
Nc1ncnc2c1ncn2[C@@H]1O[C@H](CO)[C@@H](O)[C@H]1O | WST-1 | 48 h | 41.8 µM
Cc1c(NC(=O)c2ccc(C(C)(C)C)cc2)cccc1-c1cn(C)c(=O)c(Nc2ccc(C(=O)N3CCOCC3)cc2)n1 | – | – | > 10 µM
COc1c(C)cnc(COc2ccc(NC(=O)Nc3ccc(Cl)c(C(F)(F)F)c3)cc2)c1C | MTT | 72 h | 8.17 µM
CC1=C(O)C(=O)C=C2C1=CC=C1[C@@]2(C)CC[C@@]2(C)[C@@H]3C[C@](C)(C(=O)OCCCCCCCO)CC[C@]3(C)CC[C@]12C | MTT | 48 h | 0.93 µM
COc1cc([C@@H]2c3cc4c(cc3[C@@H](O[C@@H]3O[C@@H]5CO[C@@H](C)O[C@H]5[C@H](O)[C@H]3O)[C@H]3COC(=O)[C@H]23)OCO4)cc(OC)c1O | MTS | 24 h | 29.6 µM
COc1cc(OC)c(/C=C/S(=O)(=O)Nc2ccc(OC)c(N)c2)c(OC)c1 | trypan blue | 96 h | 0.004 µM
O=C(/C=C/c1ccc(O)c(O)c1)O[C@@H]1C[C@](O)(C(=O)O)C[C@@H](O)[C@H]1O | WST-1 | 48 h | 27.9 µM
COc1ccc(-c2nc(C(=O)Nc3nnc(-c4cc5ccccc5[nH]4)s3)cc3c2[nH]c2ccccc23)cc1 | MTT | 72 h | 4.78 µM
CNC(=O)c1cc(Oc2ccc(NC(=O)Nc3ccc(Cl)c(C(F)(F)F)c3)cc2)ccn1 | MTT | 72 h | 2.25 µM
Clc1ccc(C[n+]2cn(CCc3ccccc3)c3ccccc32)cc1 | MTT | 72 h | 18.4 µM
COc1ccnc(COc2ccc(NC(=O)Nc3ccc(F)cc3)cc2)c1OC | MTT | 72 h | 22.3 µM

SMILES | assay | conditions | IC50
CSc1nc(/N=C/c2cc(Br)ccc2O)n(-c2ccc(C(=O)O)cc2)n1 | MTT | – | 59.4 µM
Cc1c(O)ccc2ccc(=O)oc12 | MTT | 36 h | > 20 µM
CCC[C@H](Nc1nc(-c2ccc(NC(=O)NCC)c(OC)c2)ncc1C)c1cccnc1 | fluorescence | 72 h | 0.0477 µM
COc1ccc(O)c(/C=N/c2nc(SC)nn2-c2ccc(C(=O)O)cc2)c1 | MTT | – | 55.3 µM
CC[C@H](C)C(=O)O[C@H]1C[C@@H](C)C=C2C=C[C@H](C)[C@H](CC[C@@H]3C[C@@H](O)CC(=O)O3)[C@H]21 | SRB | 72 h | 6.79 µg/mL
O=c1cc(CCl)c2c(O)cc(O)cc2o1 | MTT | 36 h | > 20 µM
Cn1c(-c2nnc(NC(=O)c3cc4c([nH]c5ccccc54)c(-c4ccccc4)n3)s2)cc2ccccc21 | MTT | 72 h | 10.3 µM
O=C(/N=C1\S/C(=C\c2ccc(Cl)cc2)C(=O)N1C1CCCCC1)c1ccc2ccccc2c1 | – | 48 h | 9.28 µM
COc1ccnc(COc2ccc(NC(=O)Nc3cccc(C(F)(F)F)c3)cc2)c1OC | MTT | 72 h | 22.9 µM
Cc1ccc([P+](CCCCCCCCCCONC(N)=O)(c2ccc(C)cc2)c2ccc(C)cc2)cc1 | imaging | – | 3.7 µM
CC1CCC(OCn2c[n+](Cc3ccccc3)c3ccccc32)CC1 (centres unmarked) | MTT | 72 h | 21.9 µM
COc1ccnc(COc2ccc(NC(=O)Nc3ccc(Cl)c(C(F)(F)F)c3)cc2)c1OC | MTT | 72 h | 18.1 µM
CSc1nc(NC(=S)NCCc2ccccc2)n(-c2ccc(C(=O)O)cc2)n1 | MTT | – | 45.8 µM
O=C(Nc1nnc(-c2cc3ccccc3[nH]2)s1)c1cc2c([nH]c3ccccc32)c(-c2ccc(Cl)cc2)n1 | MTT | 72 h | 5.98 µM
O=C(/N=C1\SCC(=O)N1C1CCCCC1)c1ccc2ccccc2c1 | – | 48 h | 9.12 µM
CC1=C(O)C(=O)C=C2C1=CC=C1[C@@]2(C)CC[C@@]2(C)[C@@H]3C[C@](C)(C(=O)OCCO)CC[C@]3(C)CC[C@]12C | MTT | 48 h | 0.47 µM
O=c1cc(CCl)c2ccc(O)cc2o1 | MTT | 36 h | 8.47 µM
O=C(NC(=S)NCCNC(=S)NC(=O)c1ccc2ccccc2c1)c1ccc2ccccc2c1 | – | 48 h | 1.31 µM
Cc1c(OCC(F)(F)F)ccnc1COc1ccc(NC(=O)Nc2ccc(F)cc2)cc1 | MTT | 72 h | 6.35 µM
CC(C)n1c(/C=C/C(O)CC(O)CC(=O)O)c(-c2ccc(F)cc2)c2ccccc21 (centres unmarked) | SRB | 72 h | 7.06 µg/mL
CC(=O)Oc1ccc2oc(=O)cc(CSC(C)=O)c2c1 | MTT | 36 h | > 20 µM
COC(=O)c1ccc(-n2nc(SC)nc2N)cc1 | MTT | – | 39.1 µM
COc1cccc2c1C(=O)c1c(O)c3c(c(O)c1C2=O)C[C@@](O)(C(=O)CO)C[C@@H]3O[C@H]1C[C@H](N)[C@H](O)[C@H](C)O1 | SRB | – | 57.8 µM
